The list is not random: actives were taken first. Their share in the collection is about 1.9%.
CHRM4 antagonist – antagonists of human muscarinic M4 receptor (CHRM4); inhibition, % at 3 µM; CHO-hM4 cells, ACh EC80, Fluo-8 calcium fluorescence; 0.73% of 360,000 active; P08173; AID 624125;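 active = inhibition above its plate's cutoff, the mean inhibition of sample wells plus 3 SD, cut at about 27% in these data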;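 note: 0% = acetylcholine EC80 with DMSO and 100% = DMSO without agonist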
M4 PAM – potentiates acetylcholine response at human M4 receptor. AID 624126. P08173. 0.4% of 360,000 active. CHO-K1 hM4/Gqi5, Fluo-8 calcium fluorescence, ACh EC20; 0% = ACh EC20, 100% = maximal ACh. activation, % at 3 µM;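 active = activation above its plate's cutoff, the mean activation of sample wells plus 3 SD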
CHRM5 PAM – potentiates acetylcholine response at human M5 receptor; 0.3% of 360,000 active; CHO-K1 hM5, Fluo-8 calcium, ACh EC20 PAM; 0% = ACh EC20, 100% = ACh EC100; P08912; activation, % at 3 µM;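 active = activation above the run cutoff, the mean activation of all test compounds plus 3 SD, cut at about 18% in these data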
Target sequence (P08912 whole entry, looked up): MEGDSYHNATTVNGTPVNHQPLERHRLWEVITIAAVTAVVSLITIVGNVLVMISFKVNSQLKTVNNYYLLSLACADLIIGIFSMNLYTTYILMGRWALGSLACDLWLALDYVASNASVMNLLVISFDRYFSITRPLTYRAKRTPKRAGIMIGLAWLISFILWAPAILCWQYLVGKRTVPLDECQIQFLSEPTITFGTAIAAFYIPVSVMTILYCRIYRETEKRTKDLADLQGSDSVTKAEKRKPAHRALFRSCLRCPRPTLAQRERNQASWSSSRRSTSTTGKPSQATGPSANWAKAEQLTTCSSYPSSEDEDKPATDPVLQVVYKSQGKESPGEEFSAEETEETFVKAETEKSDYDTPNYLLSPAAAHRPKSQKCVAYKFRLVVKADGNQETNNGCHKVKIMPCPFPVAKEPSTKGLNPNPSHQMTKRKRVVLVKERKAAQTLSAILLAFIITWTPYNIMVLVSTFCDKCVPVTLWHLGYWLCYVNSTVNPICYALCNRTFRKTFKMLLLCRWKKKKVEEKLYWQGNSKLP
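Probe or stimulus: acetylcholine, EC20 level; Assay system: human M5 receptor in CHO-K1 cells; Schedule: compound preincubation 140 s before EC20 acetylcholine addition; Technique: intracellular calcium via Fluo-8 fluorescence; Dosing: single-point, 3 µM nominal; Read-out basis: percent activation from peak-over-basal fluorescence ratio, scaled EC20-to-EC100 acetylcholine; Repeats: one well per compound, no replicates.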
CHRM5 agonist – agonists of human muscarinic M5 receptor (CHRM5); P08912; activation, % at 3 µM; 0.19% of 360,000 active; CHO-K1 hM5 cells, Fluo-8 calcium fluorescence; 0% DMSO wells, 100% maximal acetylcholine response;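 active = activation above the run's mean over test compounds plus 3 SD, cut at about 23% in these data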;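 note: signal is peak over basal fluorescence ratio across the kinetic read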
CHRM5 antagonist – antagonists of human muscarinic M5 receptor (CHRM5); inhibition, % at 3 µM; 0.59% of 360,000 active; CHO-hM5 cells, Fluo-8 calcium fluorescence, ACh EC80; AID 624040;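 active = inhibition above a per-plate cutoff, the mean of that plate's test compounds plus 3 SD, cut at about 27% in these data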;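 note: 0% = acetylcholine EC80 with DMSO and 100% = DMSO without agonist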
CHRM4 agonist – CHRM4 agonism in calcium assay; P08173; CHO-K1 hM4/Gqi5, Fluo-8 calcium fluorescence; vehicle 0%, full acetylcholine response 100%; activation, % at 3 µM; 0.14% of 360,000 active; AID 624127;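 active = activation above the run mean over all test wells plus 3 SD, cut at about 32% in these data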;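 note: peak over basal fluorescence ratio per well then scaled between controls; 0% = DMSO wells and 100% = acetylcholine at EC100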
Starred values were filed as active, the others as inactive.

SMILES	CHRM4 antagonist	M4 PAM	CHRM5 PAM	CHRM5 agonist	CHRM5 antagonist	CHRM4 agonist
O=C(Nc1ccc(Cl)cc1)[C@@H]1[C@@H]2C(=O)N(c3ccc4ccccc4c3)C(=O)[C@@H]2[C@H]2C=CC=NN21	-7.8	2.9	32.1*	-1.1	19.9	-0.5
O=S1(=O)CC(N2CCCC2)CN1C1CCCCC1 (stereo not drawn)	-4.1	15.5	-0.1	-1.3	-0.9	1.2
Cc1ccc(NS(=O)(=O)c2ccc(N/N=C/c3ccncc3)c([N+](=O)[O-])c2)c(C)c1	-2.8	13.4	3.9	1.6	-3.5	1.3
Cc1ccc(NC(=O)c2cc(NC(=O)c3ccco3)ccc2N2CCOCC2)cc1	-1.7	1.1	-8.6	1.4	0.4	8.3
O=C(CN1CCN(c2ccccc2)CC1)Nc1ccc2c(c1)CCC2	-6.3	20.5*	-0.5	-3.4	-5.2	1.2
N#Cc1ccc(OCC(O)CN2CCN(C(c3ccccc3)c3ccccc3)CC2)cc1 (stereo not drawn)	32.4*	-19.4	-17.6	-6.1	37.2*	0.4
COc1ccc(-n2c(-c3ccc(Br)cc3)c[n+]3c2CCc2ccccc2-3)cc1	17.6	-11.7	-11.0	-10.0	17.4	0.7
CC(=O)C1=C(O)C(=O)N(c2cc(C(C)(C)C)on2)C1c1ccc(Br)cc1 (stereo not drawn)	-1.3	30.2*	6.2	3.1	-0.2	-0.4
c1cc2c(cc1CN1CCN(C3CCCCCC3)CC1)OCO2	45.7*	-16.3	-13.8	-8.4	9.2	0.1
CC(=O)NC(=S)Nc1ccc(NC(=S)NC(=O)/C=C/c2ccco2)cc1	-19.0	34.0*	9.8	24.9*	10.8	1.4
COC(=O)/C=C/COc1ccccc1[N+](=O)[O-]	-4.6	17.8*	7.0	-2.4	-1.2	0.4
NC1=NC[C@H](Cc2ccc(O)cc2)N1CCC12CC3CC(CC(C3)C1)C2	46.4*	-18.5	-8.5	-11.7	7.3	2.2
CCN1C(=NCCCCO)N[C@@H](c2cccc(F)c2)C(C(=O)OC)=C1C	-10.8	23.1*	4.7	-6.4	-1.2	-0.4
CC(C)(C)c1ccc(C(=O)NC(=S)NCc2cccnc2)cc1	-16.7	-7.8	-18.8	-8.5	-2.3	2.5
O=C(CCN1C(=O)NC2(CCCC2)C1=O)Nc1ccc(-c2nc3ccccc3s2)cc1	27.5*	-13.1	-41.2	2.8	25.6	28.3
Fc1c(F)c(F)c(/C=N/NC(=S)Nc2cccnc2)c(F)c1F	-9.1	19.5*	7.4	-1.7	-5.5	3.1
Cc1sc2ncnc(NS(=O)(=O)c3ccc(Cl)cc3)c2c1C	-4.8	6.1	3.6	3.0	9.3	3.2
COC(=O)c1ccc2c(=O)n(Cc3ccc(C(=O)NC4CCCC4)cc3)c(=S)[nH]c2c1	1.2	20.6*	2.9	1.8	-2.1	1.7
Cc1cc(C(=O)Nc2c[nH]c(=O)[nH]c2=O)ccc1[N+](=O)[O-]	2.0	6.7	4.1	1.1	-0.1	1.1
CSc1sc(C(=O)NCC2CC2)c2c1S(=O)(=O)N(C)c1ccccc1-2	-10.0	-8.6	-12.5	2.5	8.8	7.5
COC(=O)C1=C(C)NC(C)=C(C(=O)OCCN(C)Cc2ccccc2)C1c1cccc([N+](=O)[O-])c1 (stereo not drawn)	34.9*	-17.8	-19.2	3.1	17.4	16.7
O=C1CC(c2ccc3ccccc3c2)NN1 (stereo not drawn)	4.0	9.3	8.1	-1.5	0.3	1.8
COc1ccc(Nc2ncnc3sccc23)cc1	-2.8	4.3	1.5	-1.2	19.8	1.9
COc1ccc(-c2nn(-c3ccccc3)cc2C(=O)NC(=S)Nc2cc(Cl)ccc2Cl)cc1	-0.7	26.7	22.1*	5.5	-15.8	2.1
COc1cc(OC)c(C2C(C#N)=C(N)Oc3cc(C)n(CCCN4CCOCC4)c(=O)c32)cc1OC (stereo not drawn)	0.9	-4.4	-0.6	-4.6	0.8	0.3
SMILES	CHRM4 antagonist	M4 PAM	CHRM5 PAM	CHRM5 agonist	CHRM5 antagonist	CHRM4 agonist
CCN1C(=O)/C(=C\N2CCCCCC2)SC1=S	69.3*	-22.4	-21.7	-5.9	32.0*	1.8
Cc1cc(OCC(=O)Nc2ccncc2)c(C)cc1Br	24.1	-2.2	-19.6	12.9	33.7*	17.3
O=C(Nc1ccccc1-c1ccccc1)NC1CC2CCCC(C1)N2CCc1ccccc1 (stereo not drawn)	29.4*	-16.9	-18.4	-10.0	14.8	0.1
COc1ccc(-n2c(C)c(C)c3c(NCCN(C)C)ncnc32)cc1	-5.0	0.3	29.2*	4.9	13.6	1.7
O=[N+]([O-])c1cc([N+](=O)[O-])c(N2CCOCC2)cc1NCc1ccccc1	-6.8	-2.1	-7.6	-12.1	2.3	1.2
CCC(=O)N(Cc1ccco1)c1nc(-c2ccc(OC)cc2)cs1	3.3	-3.6	-1.7	-2.4	1.1	-0.8
CCOC(=O)c1ccc(N2C(=O)C(CC(N)=O)N(NC(=O)c3cccc(F)c3)C2=S)cc1 (stereo not drawn)	-0.5	1.4	1.9	-1.5	-1.4	1.1
CCN(CC)S(=O)(=O)c1cc(NC(=O)CO/N=C(\N)c2ccccc2Cl)ccc1C	-1.7	4.1	3.1	3.3	3.2	3.9
COc1ccc(OC)c(S(=O)(=O)n2nnc3ccccc32)c1	10.1	1.8	2.4	-1.0	-1.1	-0.2
Cc1ccc(-n2nc(C)cc2NC(=O)CC#N)cc1	1.5	-2.8	2.8	-0.9	3.6	0.3
C=C1C(=O)C23C(O)C1CCC2C12CCCC(C)(COC(C)=O)C1C(O)C3(O)OC2 (stereo not drawn)	42.0*	-7.4	-5.5	3.5	10.8	2.8
CCCCCC(=O)Nc1cc(S(=O)(=O)N2CCCCC2)ccc1N1CCOCC1	-6.8	1.0	5.1	-3.9	8.0	-0.3
O=[N+]([O-])c1c(Nc2ccccc2O)cc(Cl)c2nonc12	32.9*	-2.6	8.4	-10.7	21.2	-1.5
OC[C@@H]1CN(Cc2ccc(F)cc2)C[C@H](n2cnc3c(Nc4ccccc4)ncnc32)O1	-1.0	-13.0	-8.9	2.0	12.7	16.1
CCN1CCCC1CNC(=O)c1ccc(Sc2ccc(F)cc2)c([N+](=O)[O-])c1 (stereo not drawn)	95.2*	-28.8	-23.1	-18.6	12.5	3.5
CCN1CCC(n2nccc2NC(=O)c2ccccc2Cl)CC1	-8.7	6.9	10.1	-5.1	-3.9	1.5
CC1=C(C(=O)N2CCOCC2)CC(CC(=O)NCCCN(C)C)C(=O)N1Cc1ccc(F)cc1 (stereo not drawn)	-3.0	5.6	1.7	3.2	1.2	0.7
CSc1nc2[nH]c(=O)[nH]c2c(=O)[nH]1	-12.9	6.2	-3.3	1.1	7.5	1.3

Bioassay records (PubChem BioAssay)
